Published values pooled from the literature.
Compare with care: the assays were run in different laboratories.
Matrix: plasma
Route: intravenous

SMILES | system | conditions | clearance [mL/min/kg]
C[C@H]1CN(c2ccc(C3CCC(=O)NC3=O)cc2F)CCN1CC12CCC(NS(=O)(=O)c3ccc(Nc4ncc(C(F)(F)F)c(N5CCC[C@](C)(O)C5)n4)c(F)c3)(CC1)CO2 (stereo partly drawn) | rat | 2 mg/kg | 18
O=C1CCC(N2Cc3cc(C4CCN(Cc5ccccc5)CC4)ccc3C2=O)C(=O)N1 (stereo not drawn) | male Sprague-Dawley rat | 1 mg/kg | 51.4
COc1ccc(-c2coc3cc(O)cc(O)c3c2=O)cc1 | rat | 2 mg/kg | 48.9
COc1ccc(N(Cc2csc(-c3ccccc3)n2)C(=O)CCCCCC(=O)NO)cc1 | female Sprague-Dawley rat | 5 mg/kg | 6810
CNS(=O)(=O)c1ccc(Nc2ncc3cc(Cl)c(=O)n(C4CCCC4)c3n2)c(C)c1 | rat | 2 mg/kg | 50
Cc1nc(Nc2ncc(C(=O)Nc3c(C)cccc3Cl)s2)cc(N2CC[C@H](N)C2)n1 | male Sprague-Dawley rat | 1 mg/kg | 51.7
COc1cc(-c2cc(C(C)=O)n3ccccc23)c(OC)cc1Cn1ccnc1 | male Sprague-Dawley rat | 5 mg/kg | 20.1
Cc1cc(S(=O)(=O)NC2CC(N3CCN(CC4CCN(c5cccc6c5n(C)c(=O)n6C5CCC(=O)NC5=O)CC4)C4(CC4)C3)C2)ccc1Nc1ncc(C(F)(F)F)c(N2CCC[C@](C)(O)C2)n1 (stereo partly drawn) | rat | 2 mg/kg | 35
Cc1nc(Nc2ncc(C(=O)Nc3c(C)cccc3Cl)s2)cc(N2CCN(CCO)CC2)n1 | male Sprague-Dawley rat | 1 mg/kg | 21.7
O=c1c(NCCc2cccc(Cl)c2)c(Nc2ccc(Cl)cc2)c1=O | male Sprague-Dawley rat | 1 mg/kg | 29.3
[2H]c1cc(C)c(NC(=O)c2cnc(Nc3cc(N4CCC(O)CC4)nc(C)n3)s2)c(Cl)c1 | male Sprague-Dawley rat | 1 mg/kg | 33.3
C=CCn1c(=O)c2cnc(Nc3ccc(N4CCN(C)CC4)cc3)nc2n1-c1ccc2c(n1)[C@@](O)(CC)CC2 | rat | 3 mg/kg | 33
